Source: ChEMBL document CHEMBL1148346, “Tiplaxtinin, a novel, orally efficacious inhibitor of plasminogen activator inhibitor-1: design, synthesis, and preclinical characterization” (J Med Chem, 2004)

Experiments:
[1] = target: Plasminogen activator inhibitor 1 (Homo sapiens, UniProt P05121); experiment: Inhibition of human plasminogen activator inhibitor-1
[2] = system: Canis familiaris; experiment: Oral efficacy in dog thrombosis model at 3 mg/kg expressed as arterial occlusion; type: functional, Canis lupus familiaris
Procedure, shortened: (§1)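 Anesthetized dogs dosed orally, then an electrolytic injury made in the coronary artery lumen. Occlusion was taken as zero flow, and flow, occlusion time and spontaneous reperfusion were monitored over 4 h. Three dogs per group, mean ± SEM.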

[3] = AUC0-infinity after single intravenous bolus of 1 mg/kg in rats; type: ADME, organism-based; set-up: time infinity, dose 1 mg/kg, route intravenous; details: rat, plasma
[4] = Cmax after single intravenous bolus of 1 mg/kg in dogs; type: ADME, organism-based, Canis lupus familiaris; set-up: dose 1 mg/kg, route intravenous; details: dog, in vivo
Procedure, shortened: (§2)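 Male beagle dogs given a single iv bolus of 1 mg/kg. Plasma sampled, with apparent half-life, Cmax and AUC0-∞ derived.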

[5] = Cmax after oral dose of compound at 3 mg/kg in dogs; type: ADME, organism-based, Canis lupus familiaris; set-up: dose 3 mg/kg, route oral; details: dog, in vivo
Procedure, shortened: (§3)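 Male beagle dogs given a single oral dose of 3 mg/kg. Plasma sampled, with Cmax and half-life derived and relative bioavailability calculated.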

[6] = Apparent half-life after single intravenous bolus of 1 mg/kg in rats; type: ADME, organism-based; set-up: dose 1 mg/kg, route intravenous; details: rat, in vivo
[7] = system: Rattus norvegicus; experiment: Oral efficacy in rat thrombosis model at 1 mg/kg expressed as occlusion time; type: functional
Procedure, shortened: (§4)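 Anesthetized, instrumented rats dosed orally before chemical induction of an occlusive carotid artery thrombus. Time to occlusion, carotid flow, patency and thrombus weight compared with vehicle, four rats per group, mean ± SEM.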

[8] = Relative bioavailability after oral dose of compound at 3 mg/kg in dogs; type: ADME, organism-based, Canis lupus familiaris; details: dog, in vivo; procedure, shortened: as §3
[9] = AUC0-infinity after single intravenous bolus of 1 mg/kg in dogs; type: ADME, organism-based, Canis lupus familiaris; set-up: time infinity, dose 1 mg/kg, route intravenous; details: dog, plasma; procedure, shortened: as §2
[10] = Cmax after repeated oral dose of compound at 1 mg/kg in rats; type: ADME, organism-based; set-up: dose 1 mg/kg, route oral; details: rat, in vivo
Procedure, shortened: (§5)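 Male SD rats given repeated oral doses of 1 mg/kg. Plasma concentrations measured, with Cmax, half-life and AUC0-24 derived.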

[11] = system: Rattus norvegicus; experiment: Oral efficacy in rat thrombosis model at 1 mg/kg expressed as thrombus weight; type: functional; procedure, shortened: as §4
[12] = AUC after administration at 2000 mg/kg/day in rats; type: ADME, organism-based; details: rat, plasma
[13] = system: Canis familiaris; experiment: Oral efficacy in dog thrombosis model at 3 mg/kg expressed as coronary flow reduction
[14] = AUC0-24 after repeated oral dose of compound at 1 mg/kg in rats; type: ADME, organism-based; set-up: time < 24 hr, dose 1 mg/kg, route oral; details: rat, plasma; procedure, shortened: as §5
[15] = AUC after administration at 100 mg/kg/day in dogs; type: ADME, organism-based, Canis lupus familiaris; details: dog, plasma
[16] = system: Rattus norvegicus; experiment: Oral efficacy in rat thrombosis model at 1 mg/kg expressed as carotid flow reduction; type: functional; procedure, shortened: as §4
[17] = Half-life after oral dose of compound at 3 mg/kg in dogs; type: ADME, organism-based, Canis lupus familiaris; set-up: dose 3 mg/kg, route oral; details: dog, in vivo; procedure, shortened: as §3
[18] = system: Rattus norvegicus; experiment: Oral efficacy in rat thrombosis model at 1 mg/kg expressed as arterial occlusion; type: functional; procedure, shortened: as §4
[19] = system: Canis familiaris; experiment: Oral efficacy in dog thrombosis model at 3 mg/kg expressed as spontaneous reperfusion; type: functional, Canis lupus familiaris; procedure, shortened: as §1
[20] = system: Canis familiaris; experiment: Oral efficacy in dog thrombosis model at 3 mg/kg expressed as occlusion time; type: functional, Canis lupus familiaris; procedure, shortened: as §1
[21] = Cmax after single intravenous bolus of 1 mg/kg in rats; type: ADME, organism-based; set-up: dose 1 mg/kg, route intravenous; details: rat, in vivo
[22] = Apparent half-life after single intravenous bolus of 1 mg/kg in dogs; type: ADME, organism-based, Canis lupus familiaris; set-up: dose 1 mg/kg, route intravenous; details: dog, in vivo; procedure, shortened: as §2
[23] = Half-life after repeated oral dose of compound at 1 mg/kg in rats; type: ADME, organism-based; set-up: dose 1 mg/kg, route oral; details: rat, in vivo; procedure, shortened: as §5

Sequence of Plasminogen activator inhibitor 1 (P05121 whole entry): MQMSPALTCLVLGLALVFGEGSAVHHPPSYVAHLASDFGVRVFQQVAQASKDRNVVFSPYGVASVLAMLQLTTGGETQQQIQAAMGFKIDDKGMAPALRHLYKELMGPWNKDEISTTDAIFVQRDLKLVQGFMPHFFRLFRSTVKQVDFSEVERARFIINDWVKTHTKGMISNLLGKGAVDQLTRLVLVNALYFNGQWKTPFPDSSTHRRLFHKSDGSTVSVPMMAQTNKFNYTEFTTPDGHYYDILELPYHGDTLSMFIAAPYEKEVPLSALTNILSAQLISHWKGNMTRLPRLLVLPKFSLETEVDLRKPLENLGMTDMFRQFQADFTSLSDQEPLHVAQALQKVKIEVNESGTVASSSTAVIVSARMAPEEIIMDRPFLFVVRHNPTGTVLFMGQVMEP

With O=C(Nc1ccc(Cl)c(Cl)c1)c1ccc(CNc2cc([N+](=O)[O-])ccc2C(=O)O)cc1 the IC50 [1] was 13 µM.
CC(C)(C)c1ccc(Cn2cc(C(=O)C(=O)O)c3ccc(-c4ccc(OC(F)(F)F)cc4)cc32)cc1 gave an IC50 [1] of over 50 µM.
For CC(C)(C)c1ccc(Cn2cc(C(=O)C(=O)O)c3cc(-c4cccc(C(C)(C)C)c4)ccc32)cc1, the IC50 [1] was 10 µM.
For O=C(O)c1ccc(-n2c(-c3ccccc3)cc3c2CCc2ccccc2-3)cc1O, the IC50 [1] was 13 µM.
With O=C(O)C(=O)c1cn(Cc2ccccc2)c2cc(-c3ccccc3)ccc12 the IC50 [1] was 26 µM.
Work on CN(C)CCSc1ccc(/C=c2\[nH]c(=O)/c(=C/c3ccccc3)[nH]c2=O)s1 yielded an IC50 [1] of 8 µM.
Compound O=C(O)C(=O)c1cn(Cc2ccccc2)c2cccc(-c3ccc(OC(F)(F)F)cc3)c12 has an IC50 [1] of over 50 µM.
Compound COc1cccc(-c2ccc3c(c2)c(C(=O)C(=O)O)cn3Cc2ccc(C(C)(C)C)cc2)c1 has an IC50 [1] of 21 µM.
In the case of O=C(O)C(=O)c1cn(Cc2ccccc2)c2ccc(-c3ccc(OC(F)(F)F)cc3)cc12 [TIPLASININ], the Arterial occlusion [2] is reported as 100%, the AUC(0-inf) [3] is reported as 2.45 µg·h/mL and the Cmax [4] is reported as 13.4 µg/mL. For the same compound, the Cmax [5] was 2.14 µg/mL, the half-life [6] was 2.95 h and the Occlusion time [7] was 50.5 min. It also gave a bioavailability [8] of 32%, an AUC(0-inf) [9] of 20.5 µg·h/mL and a Cmax [10] of 0.23 µg/mL. For the same compound, the Thrombus weight [11] was 0.5 mg, the AUC [12] was about 1510 µg·h/mL and the Coronary flow reduction [13] was 66%. It also gave an AUC at 24 h [14] of 0.96 µg·h/mL, an AUC [15] of about 613 µg·h/mL and a Carotid flow reduction [16] of 47.3%. It also gave a half-life [17] of 5.42 h, an Arterial occlusion [18] of 25% and a Spontaneous reperfusion [19] of 100%. It also gave an Occlusion time [20] of 71.6 min, a Cmax [21] of 4.95 µg/mL and a half-life [22] of 3.73 h. It also gave a half-life [23] of 4.1 h.
In the case of O=C(O)C(=O)c1cn(Cc2ccc(F)cc2)c2cc(-c3ccccc3)ccc12, the IC50 [1] is reported as 35 µM.
With Cc1cccc(-c2ccc3c(c2)c(C(=O)C(=O)O)cn3Cc2ccc(C(C)(C)C)cc2)c1 [ALEPLASININ] the IC50 [1] was 8.6 µM.
Work on O=C(O)C(=O)c1cn(Cc2ccccc2)c2cc(-c3ccc(OC(F)(F)F)cc3)ccc12 yielded an IC50 [1] of 17 µM.
Work on CC(C)(C)c1ccc(Cn2cc(C(=O)C(=O)O)c3cc(-c4ccc(OC(F)(F)F)cc4)ccc32)cc1 yielded an IC50 [1] of 16 µM.
